Test results as given in ChEMBL document CHEMBL1124080, “Potential antitumor agents. 55. 6-Phenylphenanthridine-4-carboxamides: a new class of DNA-intercalating antitumor agents” (J Med Chem, 1988).
“And” between values parts separate entries of the source, which are not always exact repeats. Identical values can stand only once. The source made the active and inactive calls.

What was measured:
P388 [1] = assay: Optimal dose following i.p. administration on days 1,5 and 9 after inoculation of 10e6 P388 leukemia cells to mice.; type: functional, Mus musculus
How it was run: (§1)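 Mice inoculated intraperitoneally with 10^6 P388 leukemia cells. Drug given i.p. as a solution in 0.1 mL 30% v/v ethanol/water on days 1, 5 and 9. Optimal dose in mg/kg per day. ILS is the percent increase in lifespan over untreated tumor-bearing controls at that dose; above 20% counted significant. Long-term survival judged at 50 days, groups of six.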

[2] = test system: Lewis lung carcinoma cell line; assay: Optimal dose administered intraperitoneally to mice infected with Lewis lung carcinoma cells(LL) in vivo; type: functional, Mus musculus
P388 [3] = assay: The percentage increase in lifespan of compound with P388 tumor bearing controls when treated at optimal dose; type: functional, Mus musculus
How it was run: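 P388 leukemia: 10^6 cells inoculated intraperitoneally. ILSmax is the percentage lifespan increase over tumor-bearing controls at the optimal dose (mg/kg per day). Groups of six; long-term survivors counted at 50 days; values above 20% considered significant.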

L1210 = assay: Inhibition of growth of murine leukemia (L1210) cells.; type: functional, cell-based; conditions: Mus musculus
How it was run: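 Murine leukemia L1210 cells grown in culture with drug for 40 h; IC50 taken as the concentration (nM) giving 50% growth inhibition.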

[4] = test system: poly[d(A-T)] and poly[d(G-C)]; assay: Binding constant for poly[d(A-T)] and poly[d(G-C)] by ethidium bromide displacement
P388 [5] = assay: Optimal dose administered intraperitoneally on days 1,5 and 9 after intraperitoneal inoculation of 10e6 P388 leukemia cells in vivo.; type: functional, Mus musculus; how it was run: as §1
[6] = pKa was evaluated; type: physicochemical
How it was run: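 pKa determined spectrophotometrically in aqueous solution.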

[7] = test system: Lewis lung carcinoma cell line; assay: The percentage increase in lifespan of compound with Lewis lung carcinoma tumor bearing controls when treated at OD; type: functional, Mus musculus
How it was run: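 Lewis lung carcinoma: 10^6 cells inoculated intravenously. ILSmax is the percentage increase in lifespan over tumor-bearing controls at the optimal dose (mg/kg per day). Groups of six; long-term survivors counted at 60 days; values above 40% considered significant.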

P388 [8] = assay: The percentage increase in lifespan of compound with P388 tumor bearing controls when treated at optimal dose; Not active; type: functional; conditions: Mus musculus; how it was run: as §1
[9] = test system: Lewis lung carcinoma cell line; assay: The percentage increase in lifespan of compound with Lewis lung carcinoma tumor bearing controls when treated at OD; Not active; type: functional, cell-based; conditions: Mus musculus
[10] = test system: Lewis lung carcinoma cell line; assay: OD administered intraperitoneally to mice infected with Lewis lung carcinoma cells(LL) in vivo; type: functional, Mus musculus
[11] = test system: Lewis lung carcinoma cell line; assay: Optimal dose administered intraperitoneally to mice infected with Lewis lung carcinoma cells(LL) in vivo.; type: functional, Mus musculus

## CN(C)CCNC(=O)c1cccc2c1nc(-c1cccc(Cl)c1)c1ccccc12.Cl.Cl
P388 [1]
  OD: 65 mg/kg/day
[2]
  OD: 100 mg/kg/day
P388 [3]
  ILSmax: 88%
L1210
  IC50: 0.066 µM
[4]
  Log K: 6.41 and 6.56

## CN(C)CCCCNC(=O)c1cccc2c1ncc1ccccc12.Cl
P388 [5]
  OD: 100 mg/kg/day
L1210
  IC50: 3.29 µM
[4]
  Log K: 5.64 and 5.28

## CN(C)CCNC(=O)c1cccc2c1nc(-c1ccccc1)c1ccccc12
P388 [1]
  OD: 45 mg/kg/day
[2]
  OD: 65 mg/kg/day
[6]
  pKa: 2.75
P388 [3]
  ILSmax: 92%
L1210
  IC50: 0.12 µM
[4]
  Log K: 6.26 and 6.33
[7]
  ILSmax: 126%

## CN(C)CCNC(=O)c1cccc2c1nc(-c1ccc(I)cc1)c1ccccc12.Cl.Cl
P388 [1]
  OD: 65 mg/kg/day
P388 [8]
  ILSmax: inactive
[2]
  OD: 65 mg/kg/day
L1210
  IC50: 2.24 µM
[4]
  Log K: 7.33 and 7.23
[9]
  ILSmax: inactive

## CN(C)CCNC(=O)c1cccc2c1nc(-c1ccc(Cl)cc1)c1ccccc12
P388 [1]
  OD: 45 mg/kg/day
[2]
  OD: 65 mg/kg/day
[6]
  pKa: 2.52
P388 [3]
  ILSmax: 34%
L1210
  IC50: 0.41 µM
[4]
  Log K: 6.26 and 6.24
[9]
  ILSmax: inactive

## CN(C)CCNC(=O)c1cccc2c1nc(-c1ccc(NS(C)(=O)=O)cc1)c1ccccc12.Cl.Cl
P388 [1]
  OD: 30 mg/kg/day
[10]
  OD: 20 mg/kg/day
P388 [8]
  ILSmax: inactive
L1210
  IC50: 0.35 µM
[4]
  Log K: 6.24 and 6.36
[9]
  ILSmax: inactive

## CN(C)CCNC(=O)c1cccc2c1nc(-c1ccccn1)c1ccccc12.Cl
P388 [1]
  OD: 65 mg/kg/day
[2]
  OD: 65 mg/kg/day
P388 [3]
  ILSmax: 20%
L1210
  IC50: 0.72 µM
[4]
  Log K: 5.69 and 5.77

## CN(C)CCNC(=O)c1cccc2c1nc(-c1cccnc1)c1ccccc12.Cl.Cl.Cl
P388 [1]
  OD: 45 mg/kg/day
[2]
  OD: 65 mg/kg/day
P388 [3]
  ILSmax: 104%
L1210
  IC50: 0.013 µM
[4]
  Log K: 6.35 and 6.21
[7]
  ILSmax: 93%

## CN(C)CCNC(=O)c1cccc2c1nc(-c1ccncc1)c1ccccc12.Cl.Cl
P388 [1]
  OD: 100 mg/kg/day
[2]
  OD: 100 mg/kg/day
P388 [3]
  ILSmax: 93%
L1210
  IC50: 0.014 µM
[4]
  Log K: 6.9 and 7
[9]
  ILSmax: inactive

## CN(C)CCNC(=O)c1cccc2c1nc(-c1ccccc1Cl)c1ccccc12.Cl
P388 [1]
  OD: 45 mg/kg/day
P388 [8]
  ILSmax: inactive
L1210
  IC50: 2.87 µM
[4]
  Log K: 6.45 and 6.6

## CN(C)CCCCNC(=O)c1cccc2c1nc(-c1ccccc1)c1ccccc12.Cl.Cl
P388 [8]
  ILS max: inactive
[2]
  OD: 45 mg/kg/day
P388 [5]
  OD: 65 mg/kg/day
L1210
  IC50: 1.06 µM
[4]
  Log K: 6.59 and 6.4
[9]
  ILSmax: inactive

## COc1ccc(-c2nc3c(C(=O)NCCN(C)C)cccc3c3ccccc23)cc1.Cl.Cl
P388 [5]
  OD: 65 mg/kg/day
P388 [3]
  ILSmax: 22%
[11]
  OD: 100 mg/kg/day
L1210
  IC50: 0.5 µM
[9]
  ILSmax: inactive

## CN(C)CCNC(=O)c1cccc2c1nc(-c1ccc(N)cc1)c1ccccc12
P388 [5]
  OD: 30 mg/kg/day
P388 [3]
  ILSmax: 27%
[11]
  OD: 45 mg/kg/day
L1210
  IC50: 0.13 µM
[4]
  Log K: 6.29 and 6.57
[9]
  ILSmax: inactive

## CN(C)CCCNC(=O)c1cccc2c1nc(-c1ccccc1)c1ccccc12.Cl.Cl
P388 [1]
  OD: 45 mg/kg/day
[2]
  OD: 65 mg/kg/day
P388 [3]
  ILSmax: 24%
L1210
  IC50: 1.12 µM
[4]
  Log K: 6.5 and 6.11
[9]
  ILSmax: inactive

## CN(C)CCNC(=O)c1cccc2c1nc(-c1ccc(F)cc1)c1ccccc12.Cl.Cl
P388 [1]
  OD: 20 mg/kg/day
[2]
  OD: 45 mg/kg/day
P388 [3]
  ILSmax: 63%
L1210
  IC50: 0.043 µM
[7]
  ILSmax: 45%

## CN(C)CCNC(=O)c1cccc2c1ncc1ccccc12.Cl.Cl
P388 [1]
  OD: 100 mg/kg/day
[2]
  OD: 150 mg/kg/day
[6]
  pKa: 2.95
P388 [3]
  ILSmax: 73%
L1210
  IC50: 2.1 µM
[4]
  Log K: 5.9 and 5.61
[7]
  ILSmax: 117%

## CC(=O)Nc1ccc(-c2nc3c(C(=O)NCCN(C)C)cccc3c3ccccc23)cc1
P388 [1]
  OD: 30 mg/kg/day
P388 [3]
  ILSmax: 22%
[11]
  OD: 45 mg/kg/day
L1210
  IC50: 0.054 µM
[4]
  Log K: 6.13 and 6.31
[9]
  ILSmax: inactive

## Br.Br.CN(C)CCNC(=O)c1cccc2c1nc(-c1ccc(O)cc1)c1ccccc12.Cl.Cl
P388 [1]
  OD: 65 mg/kg/day
P388 [8]
  ILS max: inactive
[2]
  OD: 65 mg/kg/day
L1210
  IC50: 0.37 µM
[9]
  ILS max: inactive

## CN(C)CCNC(=O)c1cccc2c1nc(-c1ccc([N+](=O)[O-])cc1)c1ccccc12
P388 [5]
  OD: 65 mg/kg/day
P388 [3]
  ILSmax: 65%
[11]
  OD: 65 mg/kg/day
L1210
  IC50: 0.54 µM
[4]
  Log K: 6.41 and 6.54
[9]
  ILSmax: inactive

## CN(C)CCCNC(=O)c1cccc2c1ncc1ccccc12.Cl.Cl
P388 [1]
  OD: 100 mg/kg/day
L1210
  IC50: 3.59 µM
[4]
  Log K: 5.74 and 5.37

## CN(C)CCNC(=O)c1cccc2c1nc(-c1ccc(Br)cc1)c1ccccc12
P388 [1]
  OD: 65 mg/kg/day
P388 [8]
  ILS max: inactive
[11]
  OD: 45 mg/kg/day
L1210
  IC50: 1.01 µM
[4]
  Log K: 7.04 and 6.76
[9]
  ILSmax: inactive
